Assay outcomes deposited in PubChem BioAssay by several laboratories.
APP 5'UTR act = activates APP 5'UTR luciferase reporter; SH-SY5Y APP 5'UTR luciferase reporter, luminescence; zero percent = DMSO vehicle wells; actives 1% (n = 190,000); activation, % at 2 µM; AID 1276;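 active means activation above a set limit, based on mean plus 3 SD of controls, cut at about 140% in these data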
FLuc inh counter = Photinus pyralis luciferase inhibition counter-screen. P08659. ATPLite firefly luciferase biochemical luminescence, 10 min. inhibition, % at 10 µM. actives 1.5% (n = 200,000). AID 1006;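 active means inhibition above about 50% when tested at 10 µM, limit read from the data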
Target sequence (P08659 whole entry, looked up): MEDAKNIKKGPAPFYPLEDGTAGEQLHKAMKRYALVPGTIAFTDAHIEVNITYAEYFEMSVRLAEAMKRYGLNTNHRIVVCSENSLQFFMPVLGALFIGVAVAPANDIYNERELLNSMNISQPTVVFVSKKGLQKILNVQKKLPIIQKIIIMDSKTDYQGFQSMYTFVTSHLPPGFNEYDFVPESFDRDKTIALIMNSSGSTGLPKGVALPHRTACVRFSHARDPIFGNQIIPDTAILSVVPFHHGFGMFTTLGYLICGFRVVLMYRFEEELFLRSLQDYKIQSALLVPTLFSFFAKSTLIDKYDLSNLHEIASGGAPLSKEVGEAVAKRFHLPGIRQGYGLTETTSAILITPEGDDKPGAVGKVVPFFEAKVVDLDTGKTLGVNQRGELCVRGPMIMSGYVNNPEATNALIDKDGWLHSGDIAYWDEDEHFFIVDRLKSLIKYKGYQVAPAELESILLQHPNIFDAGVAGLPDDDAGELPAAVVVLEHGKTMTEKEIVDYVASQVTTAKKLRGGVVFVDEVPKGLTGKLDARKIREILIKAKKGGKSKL
PPC-1+TRAIL kill = PPC-1 cancer cell killing with TRAIL present. PPC-1 cells + TRAIL, ATPLite viability luminescence. cell killing (% activity), % at 4 µM or 5 µM. actives 0.41% (n = 220,000). AID 1443;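 active means cell killing above 50% in the first pass at 4 µM, then a duplicate retest at 5 µM averaging 50% or more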
NF-kB neuron act = compounds increasing NF-kB expression in human neuronal cells; NF-kB reporter expression; hits give high values; fold change at 12.5 µM; actives 1.6% (n = 190,000); in the data active means fold change above about 3.3
C8 TRAIL sens = sensitizes caspase-8 expressing cells to TRAIL; NB7+C8 cells + TRAIL, ATPlite viability luminescence; inhibition (viability loss, TRAIL sensitization), % at 10 µM; actives 1% (n = 360,000);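 active means compounds causing at least 50% loss of cell viability in the single-dose screen, relative to plate controls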
FLuc stim CS = firefly luciferase counter-screen for stimulation assays; P08659; ATPlite luciferase biochemical, luminescence, 10 min; 0 = ATP-free wells, 1 = DMSO control; activation factor at 10 µM; 200,000 tested, under 10 active;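 active means luciferase activation factor, scaled between plate controls, of at least 2 with compound at 10 µM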
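Assay system: Luciferase/luciferin detection reagent, cell-free biochemical luciferase assay / Also added: ATP substrate / Schedule: 10 min at ambient temperature / Measured by: luminescence measurement of luciferase light output / Benchmarks: low control with PBS replacing ATP, high control enzyme plus ATP without compound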
A number is an active result; n = inactive; x = no result given. Only some compounds are listed: those with a hit (about 2.2% of all), similar ones and a draw of the others.

SMILES	APP 5'UTR act	FLuc inh counter	PPC-1+TRAIL kill	NF-kB neuron act	C8 TRAIL sens	FLuc stim CS
Nc1cccc2c1C(=O)N(C(=O)/C=C/c1ccc(F)cc1)C2=O	n	52	n	n	n	n
COc1ccc(N2CC(C(=O)Nc3ccccc3C(=O)NCc3ccco3)CC2=O)cc1 (stereo unspecified)	n	n	n	n	n	n
C=CCNc1oc(/C=C/c2ccccc2)nc1C#N	174	n	n	7.2	n	n
Cc1ccc(OCc2nc(-c3ccccn3)n[nH]2)cc1	n	n	n	13	n	n
O=C1C=CC(=O)c2c(O)c(N3CCN(CCOCCO)CC3)c(Br)c(O)c21	x	x	x	x	90	x
Cc1ccccc1-c1nnc(SCC(=O)Nc2cccnc2Cl)o1	x	x	x	x	64	x
Cc1nc(NC(=O)c2cc3ccccc3o2)sc1C	x	x	x	x	53.9	x
COc1ccc(OC)c(N/C=C/C(=O)c2ccccc2)c1	x	x	x	x	91.0	x
Cc1cc(C)cc(NC(=O)CSc2nnc(-c3ccccc3C)o2)c1	n	n	n	4.2	n	n
Cc1nn(-c2ccccc2)c(Cl)c1C(=O)NCC(=O)O	n	n	n	n	n	n
O=C(N/N=C/c1ccccn1)c1ccc(N/N=C/c2ccccn2)cc1	n	72	n	n	n	n
Cc1ccc(NC(=O)c2ccc(CSc3nnc(C)s3)cc2)cc1	n	56	n	3.9	n	n
COc1ccc(C2CC(=O)Oc3c2c(=O)n(C)c2ccccc32)c(OC)c1OC (stereo unspecified)	n	n	x	n	n	n
Nc1nc(-c2cccc(F)c2)cs1	n	n	x	3.4	n	n
CCCSc1nsc(NC(=O)CC)n1	n	n	n	3.7	n	n
O=C(Nc1cccc(OCC(=O)N2CCOCC2)c1)c1ccc(C(F)(F)F)cc1	x	x	x	x	n	x
CC(=O)CC(c1ccc([N+](=O)[O-])cc1)c1c(O)c2ccccc2oc1=O (stereo unspecified)	n	n	n	n	n	n
COc1cccc(/C=C2\CCc3ccccc3C2=O)c1	x	x	n	x	82	x
O=C(NCCCn1ccnc1)c1ccc(S(=O)(=O)N2CCOCC2)cc1	n	n	n	4	n	n
COc1ccc(Cl)cc1-c1cc(C(=O)NCc2cccs2)[nH]n1	x	x	x	x	n	x
CCOc1ccc(/C=N/NC(=O)c2ccccc2NC(=O)c2ccc(OC)cc2)cc1	n	94.1	n	n	76.0	n
CCOC(=O)CNC(=O)CSc1nc(-c2ccc(OC)cc2)ns1	n	n	n	n	54	n
COc1ccc(-c2cc(C(=O)Nc3cccc(O)c3)no2)cc1	x	x	x	x	72.9	x
CC(=O)Nc1ccc(-c2csc(Nc3ccc(Cl)cn3)n2)cc1	n	n	n	n	n	n
O=C(Nc1ccncc1)c1ccc2ccccc2c1	n	n	n	n	n	n
SMILES	APP 5'UTR act	FLuc inh counter	PPC-1+TRAIL kill	NF-kB neuron act	C8 TRAIL sens	FLuc stim CS
Cc1nn(-c2ccccc2)c(Cl)c1CN(C(=O)CCl)c1cccc2ccccc12	n	n	n	n	96.9	n
CC(C)(C)c1ccc(C(=O)O/N=C(\N)c2ccccn2)cc1	x	x	x	x	97.5	x
CC(=O)N(C)C[C@@H]1Oc2ncc(Br)cc2C(=O)N([C@H](C)CO)C[C@@H]1C	x	x	x	x	n	x
O=C(Nc1ccc2nc(-c3ccccn3)[nH]c2c1)C1CCCCC1	n	63	n	n	53	n
COC(=O)c1ccc(N=Nc2ccccc2)cc1	n	60	n	n	n	n
COCC(=O)Nc1ccc(OC)c(Cl)c1	n	n	n	n	n	n
Cc1ccc2c(c1)-c1nc3ccccc3cc1C2=NC1CCCCC1	n	n	n	3.7	51	n
O=C(CCc1ccccc1)Nc1ccc2ccccc2n1	140	n	n	5.3	n	n
CC(=O)c1ccc(S(=O)(=O)Nc2cccc(-n3cnnn3)c2)cc1	x	x	x	x	n	x
COc1ccccc1/C=C/C=N/n1c(-c2cc(-c3ccccc3)n[nH]2)n[nH]c1=S	x	x	n	x	58	x
Cc1ccc(NC(=O)c2ccccc2O)cc1	n	78	n	6	52	n
O=C(CCN1C(=O)c2ccccc2C1=O)Nc1nc2ccccc2s1	x	n	n	n	n	n
O=C(Nc1cc2ccccc2oc1=O)c1ccccc1	n	67	n	n	55	n
COc1ccc(OC)c(N/C(C)=C/C(=O)c2ccccc2)c1	n	76.4	n	n	n	n
COc1ccc(C(=O)C2CCCN(C(=O)c3csc(SC)n3)C2)cc1F (stereo unspecified)	x	x	x	x	n	x
COc1ccc(CCN(C)C(=O)CCc2nnc(-c3ccccc3)o2)cc1OC	n	n	n	4.1	n	n
COCCN1C(=O)c2oc3cc(C)c(C)cc3c(=O)c2C1c1ccc(O)cc1 (stereo unspecified)	n	x	x	x	n	x
S=c1[nH]nc(-c2cc(-c3ccccc3)n[nH]2)n1/N=C/C=C/c1ccccc1	x	x	n	x	n	x
Fc1cccc(F)c1/C=C/c1ccc2ccccc2n1	166	82	n	4.4	58	n
Cc1ccc(NC(=O)c2ccc3nc[nH]c3c2)nc1	x	x	x	x	n	x
Cc1nc2scc(C)n2c(=O)c1S(=O)(=O)N1CCN(c2cccc(C(F)(F)F)c2)CC1	x	x	x	x	n	x
Cc1ccc(CNC(=O)c2ccc([N+](=O)[O-])o2)cc1	n	n	n	3.5	n	n
Cc1nc(NC(=S)NC(=O)c2ccccc2)sc1C	x	x	n	x	63	x
O=C(CN1CCN(S(=O)(=O)c2ccccc2)CC1)Nc1ccc(Cl)c([N+](=O)[O-])c1	x	x	x	x	n	x
COc1ccc(CC(=O)Nc2ccc(-c3cn4ccccc4n3)cc2)cc1OC	n	n	n	n	n	n
SMILES	APP 5'UTR act	FLuc inh counter	PPC-1+TRAIL kill	NF-kB neuron act	C8 TRAIL sens	FLuc stim CS
Nc1nc(-c2ccc3c(c2)CCCC3)cs1	n	58	n	5.3	n	n
CC(C)(C)c1ccc(C(=O)N/N=C/c2ccccn2)cc1	x	x	x	x	n	x
Cc1cc(C)c(C#N)c(Sc2ccc(N)cc2)n1	n	n	n	n	n	n
CCOC(=O)c1sc(NC(=O)c2cc3ccccc3o2)nc1C	n	51.9	n	n	n	n
O=C1c2ccccc2C(=O)N1CCCc1c[nH]c2ccc(Cl)cc12	n	n	n	n	n	n
COc1ccc(OC)c(N(CCN2C(=O)c3ccccc3C2=O)C(=O)C2CCC(=O)C2C)c1 (stereo unspecified)	x	x	x	x	n	x
COc1ccc(F)cc1C(=O)C1CCCN(C(=O)c2ccccc2N(C)C)C1 (stereo unspecified)	x	x	x	x	n	x
O=C(Nc1nnc(-c2ccc(F)cc2)s1)c1ccco1	x	x	x	x	n	x
O=[N+]([O-])c1ccc2cn(-c3ccccc3)nc2c1	140.9	n	n	n	n	n
O=C(O)Cc1csc(Nc2cccc(Cl)c2)n1	n	n	n	n	n	n
Fc1ccc(-c2csc(N3CCOCC3)n2)cc1	x	x	n	x	n	x
CCn1c(C)cc(/C=C2/SC(=S)NC2=O)c1C	n	52.2	n	n	n	n
CCOC(=O)Cc1csc(NC(=O)/C=C/c2ccc(Cl)cc2)n1	x	x	n	x	55	x
CC(C)CC(=O)NC(c1cccs1)c1ccc2cccnc2c1O (stereo unspecified)	n	n	x	n	n	n
